Measurements taken from ChEMBL document CHEMBL3877264, “Quinolidene-rhodanine conjugates: Facile synthesis and biological evaluation” (Eur J Med Chem, 2017).
Converted amounts (≈) assume the structure as drawn.

Experiments:
Type in all cases: functional
Candida albicans = test: Antifungal activity against Candida albicans NCIM 3471 by standard agar method
How it was run: (§1)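 MICs determined by standard agar method; DMSO as solvent control.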

[1] = Antifungal activity against Cryptococcus neoformans NCIM 576 by standard agar method; how it was run: as §1
Aspergillus niger = test: Antifungal activity against Aspergillus niger NCIM 1196 by standard agar method; how it was run: as §1
[2] = Antifungal activity against Fusarium oxysporum NCIM 1332 by standard agar method; how it was run: as §1
Aspergillus flavus = test: Antifungal activity against Aspergillus flavus NCIM 539 by standard agar method; how it was run: as §1
Escherichia coli [3] = test: Growth inhibition of Escherichia coli NCIM 2688 at 3 ug/ml measured after 8 hrs relative to control; conditions: NCIM 2688, 8 h, read-out: GI
How it was run: (§2)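 Bacteria grown in LB at 37 °C and 180 rpm to OD 1. Compounds added to wells, then 0.1% inoculum of 1 OD culture (620 nm). Growth read as OD at 620 nm after 8 h for gram-negative and after 12 h for gram-positive strains.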

Bacillus subtilis [4] = test: Growth inhibition of Bacillus subtilis NCIM 2079 at 10 ug/ml measured after 12 hrs relative to control; conditions: NCIM 2079, 12 h, read-out: GI; how it was run: as §2
Escherichia coli [5] = test: Growth inhibition of Escherichia coli NCIM 2688 at 10 ug/ml measured after 8 hrs relative to control; conditions: NCIM 2688, 8 h, read-out: GI; how it was run: as §2
Staphylococcus aureus [6] = test: Growth inhibition of Staphylococcus aureus NCIM 2010 at 30 ug/ml measured after 12 hrs relative to control; conditions: NCIM 2010, 12 h, read-out: GI; how it was run: as §2
Bacillus subtilis [7] = test: Growth inhibition of Bacillus subtilis NCIM 2079 at 30 ug/ml measured after 12 hrs relative to control; conditions: NCIM 2079, 12 h, read-out: GI; how it was run: as §2
Bacillus subtilis [8] = test: Antibacterial activity against Bacillus subtilis NCIM 2079 measured after 12 hrs; conditions: NCIM 2079, 12 h; how it was run: as §2
Escherichia coli [9] = test: Antibacterial activity against Escherichia coli NCIM 2688 measured after 8 hrs; conditions: NCIM 2688, 8 h; how it was run: as §2
Pseudomonas fluorescens [10] = test: Antibacterial activity against Pseudomonas fluorescens NCIM 2036 measured after 8 hrs; conditions: NCIM 2036, 8 h; how it was run: as §2
Pseudomonas fluorescens [11] = test: Growth inhibition of Pseudomonas fluorescens NCIM 2036 at 10 ug/ml measured after 8 hrs relative to control; conditions: NCIM 2036, 8 h, read-out: GI; how it was run: as §2
[12] = tested on: Mycobacterium tuberculosis; test: Growth inhibition of Mycobacterium bovis BCG ATCC 35743 at dormant stage at 10 ug/ml measured after 12 days by nitrate reductase dye based two fold dilution method relative to control; conditions: BCG str. ATCC 35743, 288 h, read-out: GI
How it was run: (§3)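 M. bovis BCG was grown in Dubos medium and assayed in Mycobacterium pheli minimal medium (pH 6.6), with compounds from DMSO stocks. Incubation lasted 8 days for active and 12 days for dormant cultures. Viability was read by nitrate reductase at 540 nm against cell-free blanks, with vehicle set as 100% growth. Primary screen was at 30, 10 and 3 µg/ml, in triplicate, mean ± SD. MIC was taken from dose-response curves.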

[13] = tested on: Mycobacterium tuberculosis; test: Growth inhibition of Mycobacterium bovis BCG ATCC 35743 at dormant stage measured after 12 days by nitrate reductase dye based two fold dilution method; conditions: BCG str. ATCC 35743, 288 h; how it was run: as §3
[14] = tested on: Mycobacterium tuberculosis; test: Growth inhibition of Mycobacterium tuberculosis H37Ra ATCC 25177 at dormant stage measured after 12 days by XTT dye based two fold dilution method; conditions: H37Ra ATCC 25177, 288 h
How it was run: (§4)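 MTB H37Ra was grown in Dubos medium, then exposed in Mycobacterium pheli minimal medium (pH 6.6) to compounds dissolved in DMSO. The assay ended on day 8 (active) or day 12 (dormant). Viable cells were measured by XTT reduction menadione assay at 470 nm, blank-corrected, relative to vehicle control. Triplicates were expressed as mean ± SD. MIC came from dose-response curves.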

[15] = tested on: Mycobacterium tuberculosis; test: Growth inhibition of Mycobacterium tuberculosis H37Ra ATCC 25177 at active stage measured after 8 days by XTT dye based two fold dilution method; conditions: H37Ra ATCC 25177, 192 h; how it was run: as §4
Escherichia coli [16] = test: Growth inhibition of Escherichia coli NCIM 2688 at 30 ug/ml measured after 8 hrs relative to control; conditions: NCIM 2688, 8 h, read-out: GI; how it was run: as §2
Staphylococcus aureus [17] = test: Growth inhibition of Staphylococcus aureus NCIM 2010 at 10 ug/ml measured after 12 hrs relative to control; conditions: NCIM 2010, 12 h, read-out: GI; how it was run: as §2
[18] = tested on: Mycobacterium tuberculosis; test: Growth inhibition of Mycobacterium bovis BCG ATCC 35743 at dormant stage at 30 ug/ml measured after 12 days by nitrate reductase dye based two fold dilution method relative to control; conditions: BCG str. ATCC 35743, 288 h, read-out: GI; how it was run: as §3
[19] = tested on: Mycobacterium tuberculosis; test: Growth inhibition of Mycobacterium bovis BCG ATCC 35743 at active stage measured after 8 days by nitrate reductase dye based two fold dilution method; conditions: BCG str. ATCC 35743, 192 h; how it was run: as §3
[20] = tested on: Mycobacterium tuberculosis; test: Growth inhibition of Mycobacterium bovis BCG ATCC 35743 at dormant stage at 3 ug/ml measured after 12 days by nitrate reductase dye based two fold dilution method relative to control; conditions: BCG str. ATCC 35743, 288 h, read-out: GI; how it was run: as §3
Staphylococcus aureus [21] = test: Growth inhibition of Staphylococcus aureus NCIM 2010 at 3 ug/ml measured after 12 hrs relative to control; conditions: NCIM 2010, 12 h, read-out: GI; how it was run: as §2
Staphylococcus aureus [22] = test: Antibacterial activity against of Staphylococcus aureus NCIM 2010 measured after 12 hrs; conditions: NCIM 2010, 12 h; how it was run: as §2
Bacillus subtilis [23] = test: Growth inhibition of Bacillus subtilis NCIM 2079 at 3 ug/ml measured after 12 hrs relative to control; conditions: NCIM 2079, 12 h, read-out: GI; how it was run: as §2
Pseudomonas fluorescens [24] = test: Growth inhibition of Pseudomonas fluorescens NCIM 2036 at 3 ug/ml measured after 8 hrs relative to control; conditions: NCIM 2036, 8 h, read-out: GI; how it was run: as §2
Pseudomonas fluorescens [25] = test: Growth inhibition of Pseudomonas fluorescens NCIM 2036 at 30 ug/ml measured after 8 hrs relative to control; conditions: NCIM 2036, 8 h, read-out: GI; how it was run: as §2

Compound	MIC (Candida albicans)	MIC [1]	MIC (Aspergillus niger)	MIC [2]	MIC (Aspergillus flavus)	inhibition of growth at 3 µg/mL (Escherichia coli [3])	inhibition of growth at 10 µg/mL (Bacillus subtilis [4])	inhibition of growth at 10 µg/mL (Escherichia coli [5])	inhibition of growth at 30 µg/mL (Staphylococcus aureus [6])	inhibition of growth at 30 µg/mL (Bacillus subtilis [7])	MIC (Bacillus subtilis [8])	MIC (Escherichia coli [9])	MIC (Pseudomonas fluorescens [10])	inhibition of growth at 10 µg/mL (Pseudomonas fluorescens [11])	inhibition of growth at 10 µg/mL [12]	IC50 [13]	IC90 [13]	IC50 [14]	IC90 [14]	MIC (Staphylococcus aureus [22])	also measured
Clc1ccc(COC(Cn2ccnc2)c2ccc(Cl)cc2Cl)c(Cl)c1 (stereo unspecified) [MICONAZOLE]	25 µg/mL (≈ 60.1 µM)	25 µg/mL (≈ 60.1 µM)	25 µg/mL (≈ 60.1 µM)	25 µg/mL (≈ 60.1 µM)	12.5 µg/mL (≈ 30 µM)																
COc1ccc2cc(/C=C3\SC(=S)N(CCC(=O)O)C3=O)c(Cl)nc2c1	150 µg/mL (≈ 367 µM)	150 µg/mL (≈ 367 µM)	200 µg/mL (≈ 489 µM)		100 µg/mL (≈ 245 µM)	2.29%	-0.582%	13.7%	-17.3%	0.458%	> 30 µg/mL	> 30 µg/mL	> 30 µg/mL	-3.31%	16.9%	> 30 µg/mL	> 30 µg/mL	> 30 µg/mL	> 30 µg/mL	> 30 µg/mL	IC50 [15]: > 30 µg/mL; IC90 [15]: > 30 µg/mL; inhibition of growth at 30 µg/mL (Escherichia coli [16]): 6.84%; inhibition of growth at 10 µg/mL (Staphylococcus aureus [17]): -12.1%; inhibition of growth at 30 µg/mL [18]: 11.3%; IC50 [19]: > 30 µg/mL; IC90 [19]: > 30 µg/mL; inhibition of growth at 3 µg/mL [20]: 14.1%; inhibition of growth at 3 µg/mL (Staphylococcus aureus [21]): -13%; inhibition of growth at 3 µg/mL (Bacillus subtilis [23]): -3.95%; inhibition of growth at 3 µg/mL (Pseudomonas fluorescens [24]): -62.2%; inhibition of growth at 30 µg/mL (Pseudomonas fluorescens [25]): -33.9%
CC1(C)S[C@@H]2[C@H](NC(=O)[C@H](N)c3ccccc3)C(=O)N2[C@H]1C(=O)O [AMPICILLIN]											5.89 µg/mL (≈ 16.9 µM)	0.41 µg/mL (≈ 1.17 µM)	2.83 µg/mL (≈ 8.1 µM)							0.12 µg/mL (≈ 0.343 µM)	
CCOc1ccc2nc(Cl)c(/C=C3\SC(=S)N(CC(=O)O)C3=O)cc2c1			125 µg/mL (≈ 306 µM)	150 µg/mL (≈ 367 µM)	100 µg/mL (≈ 245 µM)	5.91%	-0.253%	18.5%	-9.57%	-2.41%	> 30 µg/mL	> 30 µg/mL	> 30 µg/mL	24.4%	24.8%	> 30 µg/mL	> 30 µg/mL	> 30 µg/mL	> 30 µg/mL	> 30 µg/mL	IC50 [15]: > 30 µg/mL; IC90 [15]: > 30 µg/mL; inhibition of growth at 30 µg/mL (Escherichia coli [16]): 71.9%; inhibition of growth at 10 µg/mL (Staphylococcus aureus [17]): -13.4%; inhibition of growth at 30 µg/mL [18]: 9.17%; IC50 [19]: > 30 µg/mL; IC90 [19]: > 30 µg/mL; inhibition of growth at 3 µg/mL [20]: 26.3%; inhibition of growth at 3 µg/mL (Staphylococcus aureus [21]): 2.94%; inhibition of growth at 3 µg/mL (Bacillus subtilis [23]): -12.7%; inhibition of growth at 3 µg/mL (Pseudomonas fluorescens [24]): -5.49%; inhibition of growth at 30 µg/mL (Pseudomonas fluorescens [25]): 4.87%
O=C(O)CN1C(=O)/C(=C/c2cc3ccccc3nc2Cl)SC1=S	125 µg/mL (≈ 343 µM)	100 µg/mL (≈ 274 µM)	100 µg/mL (≈ 274 µM)	125 µg/mL (≈ 343 µM)		-10.4%	-24.5%	-8.37%	-7.84%	-22.6%	> 30 µg/mL	> 30 µg/mL	> 30 µg/mL	-75.5%	32.9%	> 30 µg/mL	> 30 µg/mL	> 30 µg/mL	> 30 µg/mL	> 30 µg/mL	IC50 [15]: > 30 µg/mL; IC90 [15]: > 30 µg/mL; inhibition of growth at 30 µg/mL (Escherichia coli [16]): -12.1%; inhibition of growth at 10 µg/mL (Staphylococcus aureus [17]): -8.62%; inhibition of growth at 30 µg/mL [18]: 34.2%; IC50 [19]: > 30 µg/mL; IC90 [19]: > 30 µg/mL; inhibition of growth at 3 µg/mL [20]: 23.5%; inhibition of growth at 3 µg/mL (Staphylococcus aureus [21]): -17.2%; inhibition of growth at 3 µg/mL (Bacillus subtilis [23]): -12%; inhibition of growth at 3 µg/mL (Pseudomonas fluorescens [24]): -16.1%; inhibition of growth at 30 µg/mL (Pseudomonas fluorescens [25]): 13.8%
